Measured values as given in ChEMBL document CHEMBL1125152, “Design, synthesis, testing, and quantitative structure-activity relationship analysis of substituted salicylaldehyde Schiff bases of 1-amino-3-hydroxyguanidine tosylate as new antiviral agents against coronavirus” (1990).

Test system: Murine hepatitis virus
Experiment: Dose required to inhibit the growth of mouse hepatitis virus (MHV) in infected mouse astrocytoma (DBT) cells using plaque assay
Assay type: functional
In short: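 DBT monolayers infected with MHV at MOI 1 to 5, adsorbed 1 h at room temperature, then given MEM with 5% FCS plus compound (final 0.97 to 3030 μM, 0.15% DMSO) at 37 °C. Media harvested 18 h postinfection and titred by plaque assay on DBT cells (0.75% agarose overlay, 48 h, neutral red). Run in duplicate. % inhibition = (1 − T/C) × 100; TCID50 by probit analysis.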

| SMILES | EC50 |
| --- | --- |
| Cc1ccc(S(=O)(=O)O)cc1.N/C(=N\O)N/N=C/c1ccc2ccccc2n1 | 39.3 µM |
| Cc1ccc(S(=O)(=O)O)cc1.N/C(=N\O)N/N=C/c1cc(Br)cc(Br)c1O | 9.5 µM |
| Cc1ccc(S(=O)(=O)O)cc1.N/C(=N\O)N/N=C/c1nccc2ccccc12 | 47.7 µM |
| Cc1ccc(S(=O)(=O)O)cc1.N/C(=N\O)N/N=C/c1cc(O)c(O)c(O)c1 | 150 µM |
| Cc1ccc(S(=O)(=O)O)cc1.N/C(=N\O)N/N=C/c1ccccc1O | 76 µM |
| Cc1ccc(S(=O)(=O)O)cc1.N/C(=N\O)N/N=C/c1ncccc1O | 89.9 µM |
| Cc1ccc(S(=O)(=O)O)cc1.N/C(=N\O)N/N=C/c1c2ccccc2c(Cl)c2ccccc12 | 7.12 µM |
| Cc1ccc(S(=O)(=O)O)cc1.N/C(=N\O)N/N=C/c1c(O)cc(O)cc1O | 18.1 µM |
| Cc1ccc(S(=O)(=O)O)cc1.N/C(=N\O)N/N=C/c1cc([N+](=O)[O-])cc([N+](=O)[O-])c1O | 273 µM |
| Cc1ccc(S(=O)(=O)O)cc1.N/C(=N\O)N/N=C/c1cc2c(cc1Cl)OCO2 | 9.14 µM |
| Cc1ccc(S(=O)(=O)O)cc1.N/C(=N\O)N/N=C/c1ccc2c(c1)OCCO2 | 46.1 µM |
| Cc1ccc(S(=O)(=O)O)cc1.Cc1ncc(COP(=O)(O)O)c(/C=N/N=C(/N)NO)c1O | 40.8 µM |
| Cc1ccc(S(=O)(=O)O)cc1.N/C(=N\O)N/N=C/c1ccc(O)c(O)c1O | 183 µM |
| C=CCc1cccc(/C=N/N/C(N)=N/O)c1O.Cc1ccc(S(=O)(=O)O)cc1 | 3.42 µM |
| Cc1ccc(S(=O)(=O)O)cc1.N/C(=N\O)N/N=C/c1cc(Cl)cc(Cl)c1O | 9.54 µM |
